From ChEMBL document CHEMBL1149657, “Benzylamine histamine H(3) antagonists and serotonin reuptake inhibitors” (Bioorg Med Chem Lett, 2007)

Legend:
[1] = target: Sodium-dependent serotonin transporter (Homo sapiens, UniProt P31645); assay: Binding affinity to human SERT
[2] = target: Sodium-dependent dopamine transporter (Homo sapiens, UniProt Q01959); assay: Binding affinity to human DAT
How it was run: (§1)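 Human NET and DAT Ki values from one experiment run in triplicate.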

[3] = target: Sodium-dependent noradrenaline transporter (Homo sapiens, UniProt P23975); assay: Binding affinity to human NET; how it was run: as §1
[4] = target: Histamine H3 receptor (Homo sapiens, UniProt Q9Y5N1); assay: Binding affinity to human histamine H3 receptor
[5] = Drug level in rat brain at 10 mg/kg, po after 6 hrs; assay type: ADME, organism-based; design: dose 10 mg/kg, route oral; conditions: read-out: Drug uptake
[6] = Drug level in rat brain at 10 mg/kg, po after 1 hr; assay type: ADME, organism-based; design: dose 10 mg/kg, route oral; conditions: read-out: Drug uptake
[7] = Plasma concentration in rat at 10 mg/kg, po after 3 hrs; assay type: ADME, organism-based; design: dose 10 mg/kg, route oral
[8] = Plasma concentration in rat at 10 mg/kg, po after 1 hr; assay type: ADME, organism-based; design: dose 10 mg/kg, route oral
[9] = Drug level in rat brain at 10 mg/kg, po after 3 hrs; assay type: ADME, organism-based; design: dose 10 mg/kg, route oral; conditions: read-out: Drug uptake
[10] = Plasma concentration in rat at 10 mg/kg, po after 6 hrs; assay type: ADME, organism-based; design: dose 10 mg/kg, route oral
[11] = target: Sodium-dependent serotonin transporter (Rattus norvegicus, UniProt P31652); assay: Binding affinity to rat SERT
Sodium-dependent serotonin transporter (Rattus norvegicus, UniProt P31652), sequence (P31652 whole entry): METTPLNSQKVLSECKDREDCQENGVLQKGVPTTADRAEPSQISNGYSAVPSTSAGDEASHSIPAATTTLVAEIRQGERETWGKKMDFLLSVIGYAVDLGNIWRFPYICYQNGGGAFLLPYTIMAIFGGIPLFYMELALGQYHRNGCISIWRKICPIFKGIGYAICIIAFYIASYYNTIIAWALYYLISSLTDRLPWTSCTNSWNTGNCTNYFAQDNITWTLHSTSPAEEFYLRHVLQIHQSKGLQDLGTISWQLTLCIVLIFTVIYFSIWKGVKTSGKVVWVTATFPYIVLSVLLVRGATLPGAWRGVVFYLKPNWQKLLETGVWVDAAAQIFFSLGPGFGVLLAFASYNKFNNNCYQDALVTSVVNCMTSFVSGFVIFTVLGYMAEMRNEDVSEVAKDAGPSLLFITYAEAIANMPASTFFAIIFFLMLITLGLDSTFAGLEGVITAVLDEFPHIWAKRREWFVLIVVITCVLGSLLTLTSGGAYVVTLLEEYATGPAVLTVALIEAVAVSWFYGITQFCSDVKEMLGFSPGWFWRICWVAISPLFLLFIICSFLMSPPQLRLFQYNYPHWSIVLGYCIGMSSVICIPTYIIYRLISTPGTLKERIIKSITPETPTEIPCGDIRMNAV

Sodium-dependent serotonin transporter (Homo sapiens, UniProt P31645), sequence (P31645 whole entry): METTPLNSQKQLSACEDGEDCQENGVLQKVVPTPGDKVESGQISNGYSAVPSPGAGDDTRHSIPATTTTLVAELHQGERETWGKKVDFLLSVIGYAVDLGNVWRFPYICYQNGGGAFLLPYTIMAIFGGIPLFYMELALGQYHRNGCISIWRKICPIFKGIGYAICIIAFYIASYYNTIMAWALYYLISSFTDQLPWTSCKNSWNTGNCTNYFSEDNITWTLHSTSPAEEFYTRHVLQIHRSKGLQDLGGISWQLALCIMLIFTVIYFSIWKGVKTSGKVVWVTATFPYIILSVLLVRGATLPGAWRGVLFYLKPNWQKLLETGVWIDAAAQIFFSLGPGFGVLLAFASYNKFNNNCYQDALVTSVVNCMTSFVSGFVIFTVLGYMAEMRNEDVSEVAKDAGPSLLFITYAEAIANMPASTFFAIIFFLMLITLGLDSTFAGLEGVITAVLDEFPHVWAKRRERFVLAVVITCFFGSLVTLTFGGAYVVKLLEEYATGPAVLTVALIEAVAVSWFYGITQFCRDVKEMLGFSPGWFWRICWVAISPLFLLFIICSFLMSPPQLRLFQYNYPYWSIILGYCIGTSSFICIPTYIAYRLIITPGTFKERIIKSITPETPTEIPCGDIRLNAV
Sodium-dependent noradrenaline transporter, sequence (P23975 whole entry): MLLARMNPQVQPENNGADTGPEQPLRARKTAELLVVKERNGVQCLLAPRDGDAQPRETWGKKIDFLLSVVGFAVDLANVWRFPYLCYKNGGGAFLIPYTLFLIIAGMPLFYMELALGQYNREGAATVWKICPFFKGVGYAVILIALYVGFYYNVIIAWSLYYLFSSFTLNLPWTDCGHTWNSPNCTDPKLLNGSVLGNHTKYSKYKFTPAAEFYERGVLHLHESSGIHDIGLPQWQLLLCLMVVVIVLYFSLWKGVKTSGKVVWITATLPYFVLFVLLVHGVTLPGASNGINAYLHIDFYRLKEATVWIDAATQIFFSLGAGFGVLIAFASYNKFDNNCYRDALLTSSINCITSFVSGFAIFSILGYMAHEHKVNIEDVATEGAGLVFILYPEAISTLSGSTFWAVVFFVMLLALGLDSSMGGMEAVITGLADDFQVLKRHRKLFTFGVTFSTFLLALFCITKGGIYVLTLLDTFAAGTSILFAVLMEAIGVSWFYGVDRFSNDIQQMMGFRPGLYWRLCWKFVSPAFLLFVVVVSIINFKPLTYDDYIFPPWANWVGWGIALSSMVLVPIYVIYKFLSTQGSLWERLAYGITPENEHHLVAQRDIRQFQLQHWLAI
Sodium-dependent dopamine transporter, sequence (Q01959 whole entry): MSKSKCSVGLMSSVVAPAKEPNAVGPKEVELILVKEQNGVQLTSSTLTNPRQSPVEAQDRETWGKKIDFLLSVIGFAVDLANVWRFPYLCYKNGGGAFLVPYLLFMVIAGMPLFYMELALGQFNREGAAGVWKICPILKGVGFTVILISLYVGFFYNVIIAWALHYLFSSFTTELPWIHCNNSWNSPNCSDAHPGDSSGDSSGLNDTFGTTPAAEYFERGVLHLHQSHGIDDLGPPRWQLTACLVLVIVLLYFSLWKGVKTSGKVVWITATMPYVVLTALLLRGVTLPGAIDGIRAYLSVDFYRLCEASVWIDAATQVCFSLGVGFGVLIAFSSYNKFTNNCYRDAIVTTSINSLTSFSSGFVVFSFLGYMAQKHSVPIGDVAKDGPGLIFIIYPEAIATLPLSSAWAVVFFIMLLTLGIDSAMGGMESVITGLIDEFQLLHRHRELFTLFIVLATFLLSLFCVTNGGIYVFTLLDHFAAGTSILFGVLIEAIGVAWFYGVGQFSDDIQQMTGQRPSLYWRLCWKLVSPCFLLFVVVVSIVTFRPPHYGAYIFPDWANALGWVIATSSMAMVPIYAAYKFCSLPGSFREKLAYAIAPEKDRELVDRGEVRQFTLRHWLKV
Histamine H3 receptor, sequence (Q9Y5N1 whole entry): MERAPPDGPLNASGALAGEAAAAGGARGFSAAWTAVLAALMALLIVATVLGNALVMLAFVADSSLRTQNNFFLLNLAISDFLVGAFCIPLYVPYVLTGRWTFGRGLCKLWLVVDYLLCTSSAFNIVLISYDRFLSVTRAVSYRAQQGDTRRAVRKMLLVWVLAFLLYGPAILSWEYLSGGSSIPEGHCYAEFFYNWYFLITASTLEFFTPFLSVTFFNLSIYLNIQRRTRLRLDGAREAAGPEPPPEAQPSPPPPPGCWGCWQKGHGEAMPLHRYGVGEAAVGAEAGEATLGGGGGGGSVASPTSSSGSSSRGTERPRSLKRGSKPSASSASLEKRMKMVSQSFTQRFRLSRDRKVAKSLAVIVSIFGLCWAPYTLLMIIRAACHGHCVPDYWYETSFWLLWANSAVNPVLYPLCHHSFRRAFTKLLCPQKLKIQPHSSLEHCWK

SMILES | Ki [1] [nM] | Ki [2] [nM] | Ki [3] [nM] | Ki [4] [µM] | concentration at 6 h [5] [nM] | concentration at 1 h [6] [nM] | concentration at 3 h [7] [nM] | concentration at 1 h [8] [nM] | concentration at 3 h [9] [nM] | concentration at 6 h [10] [nM] | Ki [11] [nM]
COc1ccc([C@@H]2CN(C)Cc3cc(OCCCN4CCC(F)CC4)ccc32)cc1 | 2.7 |  |  |  |  |  |  |  |  |  | 
CNCc1cc(C#CCCN2CCOCC2)ccc1Oc1ccc(Cl)cc1 |  |  |  |  | 1660 | 1380 | 40 | 68 | 1700 | 28 | 
CNCc1cc(C#CCCN2CCOCC2)ccc1Oc1ccc(Cl)c(C(F)(F)F)c1 |  |  |  |  | 3560 | 370 | 120 | 53 | 1860 | 110 | 
CNCc1cc(C#CCCN2CCSCC2)ccc1Oc1ccc(SC)cc1 |  |  |  |  | 10 | 87 | 360 | 45 | 360 | 250 | 
CNCc1cc(C#CCCN2CCNC(=O)C2)ccc1Oc1ccc(SC)cc1 | 1.3 |  |  |  |  |  |  |  |  |  | 
CNCc1cc(C#CCCN2CCC(F)CC2)ccc1Oc1ccc(SC)cc1 |  | 190 | 96 |  | 130 | 44 | 8 | 23 | 63 | 10 | 
CNCc1cc(C#CCCN2CCOCC2)ccc1Oc1ccc(SC)c(C)c1 |  | 1000 | 240 |  |  |  |  |  |  |  | 
CNCc1cc(C#CCCN2CCOCC2)ccc1Oc1ccc(F)cc1Cl |  |  |  |  | 400 | 270 | 18 | 30 | 440 | 8 | 

Next, values leading:

Ki [1] [nM] | Ki [2] [nM] | Ki [3] [nM] | Ki [4] [µM] | concentration at 6 h [5] [nM] | concentration at 1 h [6] [nM] | concentration at 3 h [7] [nM] | concentration at 1 h [8] [nM] | concentration at 3 h [9] [nM] | concentration at 6 h [10] [nM] | Ki [11] [nM] | SMILES
 | 700 | 290 |  |  |  |  |  |  |  |  | CNCc1cc(C#CCCN2CCOCC2)ccc1Oc1ccc(SC)cc1
26 |  |  | 0.007 |  |  |  |  |  |  |  | CCN(CC)CCCOc1cc2c(cn1)C(c1ccc(Cl)c(Cl)c1)CN(C)C2 (stereo not given)
 |  |  |  | 1870 | 820 | 91 | 110 | 1420 | 48 |  | CNCc1cc(C#CCCN2CCOCC2)ccc1Oc1cccc(F)c1
 |  |  |  | 5400 | 1770 | 310 | 240 | 4650 | 150 |  | CNCc1cc(C#CCCN2CCOCC2)ccc1Oc1ccc(C(F)(F)F)cc1
 | 400 | 250 |  | 240 | 200 | 24 | 39 | 220 | 12 |  | CNCc1cc(C#CCCN(C)C2CC2)ccc1Oc1ccc(SC)cc1
1.7 |  |  | 9 |  |  |  |  |  |  | 0.5 | CNCc1cc(Br)ccc1Oc1ccc(SC)cc1
 |  |  |  | 10100 | 2370 | 230 | 180 | 5130 | 270 |  | CNCc1cc(C#CCCN2CCOCC2)ccc1Oc1cccc(Cl)c1
 |  |  |  | 520 | 120 | 32 | 17 | 320 | 27 |  | CNCc1cc(C#CCCNC2CC2)ccc1Oc1ccc(SC)cc1
